Laboratory results from ChEMBL document CHEMBL1151428, “Capability of 11 antipneumococcal antibiotics to select for resistance by multistep and single-step methodologies” (2007).
Values after ≈ are worked out from the molar mass of the structure shown.

Assays:
Type in all cases: functional
[1] = test system: Streptococcus pneumoniae; experiment: Antimicrobial activity against drug-resistant Streptococcus pneumoniae isolate 3243 by NCCLS M7-A7 method
[2] = test system: Streptococcus pneumoniae; experiment: Antimicrobial activity against drug-resistant Streptococcus pneumoniae isolate 3676 after 50 passages with moxifloxacin measured after 10 antibiotic-free subculture by multi-step resistance selection technique
[3] = test system: Streptococcus pneumoniae; experiment: Antimicrobial activity against drug-resistant Streptococcus pneumoniae isolate 1077 after 49 passages with clindamycin measured after 10 antibiotic-free subculture by multi-step resistance selection technique
[4] = test system: Streptococcus pneumoniae; experiment: Antimicrobial activity against drug-resistant Streptococcus pneumoniae isolate 3243 after 33 passages with azithromycin measured after 10 antibiotic-free subculture by multi-step resistance selection technique
Summary of the method: (§1)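 Mutants selected by daily broth passage in subinhibitory drug in cation-adjusted Mueller-Hinton broth with 5% lysed horse blood. Stability was tested by 10 daily passages on blood agar without antibiotic, then macrodilution MIC.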

[5] = test system: Streptococcus pneumoniae; experiment: Antimicrobial activity against drug-resistant Streptococcus pneumoniae isolate 1635 after 14 passages with clindamycin measured after 10 antibiotic-free subculture by multi-step resistance selection technique
[6] = test system: Streptococcus pneumoniae; experiment: Antimicrobial activity against drug-resistant Streptococcus pneumoniae isolate 2527 by NCCLS M7-A7 method
[7] = test system: Streptococcus pneumoniae; experiment: Antimicrobial activity against drug-resistant Streptococcus pneumoniae isolate 1635 after 14 passages with azithromycin measured after 10 antibiotic-free subculture by multi-step resistance selection technique; summary of the method: as §1
[8] = test system: Streptococcus pneumoniae; experiment: Antimicrobial activity against drug-resistant Streptococcus pneumoniae isolate 3413 after 50 passages by multi-step resistance selection technique
Summary of the method: (§2)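 Daily serial passage in subinhibitory drug levels in 1 ml cation-adjusted Mueller-Hinton broth with 5% lysed horse blood; fresh broth for tigecycline. Each day, 10 μl were taken from the tube one to two dilutions below the MIC whose turbidity matched the growth control, and used to set the next MIC. MIC by macrodilution.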

[9] = test system: Streptococcus pneumoniae; experiment: Antimicrobial activity against drug-resistant Streptococcus pneumoniae isolate 1077 after 29 passages with azithromycin measured after 10 antibiotic-free subculture by multi-step resistance selection technique; summary of the method: as §1
[10] = test system: Streptococcus pneumoniae; experiment: Antimicrobial activity against drug-resistant Streptococcus pneumoniae isolate 1635 after 49 passages with clarithromycin measured after 10 antibiotic-free subculture by multi-step resistance selection technique
[11] = test system: Streptococcus pneumoniae; experiment: Antimicrobial activity against drug-resistant Streptococcus pneumoniae isolate 1635 by NCCLS M7-A7 method
[12] = test system: Streptococcus pneumoniae; experiment: Antimicrobial activity against drug-resistant Streptococcus pneumoniae isolate 3676 after 50 passages by multi-step resistance selection technique
Summary of the method: (§3)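 Daily serial passage in broth at subinhibitory drug levels: 1 ml cation-adjusted Mueller-Hinton broth with 5% lysed horse blood; fresh broth for tigecycline. Each day 10 μl inoculum taken from the tube one to two dilutions below MIC matching growth-control turbidity, used to set next MIC. Continued until ≥8-fold MIC rise, minimum 14, maximum 50 passages; MIC read by macrodilution.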

[13] = test system: Streptococcus pneumoniae; experiment: Antimicrobial activity against drug-resistant Streptococcus pneumoniae isolate 37 by NCCLS M7-A7 method
[14] = test system: Streptococcus pneumoniae; experiment: Antimicrobial activity against drug-resistant Streptococcus pneumoniae isolate 3676 after 44 passages with clarithromycin measured after 10 antibiotic-free subculture by multi-step resistance selection technique
[15] = test system: Streptococcus pneumoniae; experiment: Antimicrobial activity against drug-resistant Streptococcus pneumoniae isolate 3665 by NCCLS M7-A7 method
[16] = test system: Streptococcus pneumoniae; experiment: Antimicrobial activity against drug-resistant Streptococcus pneumoniae isolate 1076 by NCCLS M7-A7 method
[17] = test system: Streptococcus pneumoniae; experiment: Antimicrobial activity against drug-resistant Streptococcus pneumoniae isolate 37 after 14 passages with Telithromycin measured after 10 antibiotic-free subculture by multi-step resistance selection technique
[18] = test system: Streptococcus pneumoniae; experiment: Antimicrobial activity against drug-resistant Streptococcus pneumoniae isolate 3243 after 20 passages with moxifloxacin measured after 10 antibiotic-free subculture by multi-step resistance selection technique; summary of the method: as §1
[19] = test system: Streptococcus pneumoniae; experiment: Antimicrobial activity against drug-resistant Streptococcus pneumoniae isolate 3009 after 21 passages with gemifloxacin measured after 10 antibiotic-free subculture by multi-step resistance selection technique; summary of the method: as §1
[20] = test system: Streptococcus pneumoniae; experiment: Antimicrobial activity against drug-resistant Streptococcus pneumoniae isolate 24 after 50 passages by multi-step resistance selection technique; summary of the method: as §2
[21] = test system: Streptococcus pneumoniae; experiment: Antimicrobial activity against drug-resistant Streptococcus pneumoniae isolate 3009 after 50 passages by multi-step resistance selection technique
Summary of the method: as §2, with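 “MIC. […]” for “MIC.”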

[22] = test system: Streptococcus pneumoniae; experiment: Antimicrobial activity against drug-resistant Streptococcus pneumoniae isolate 2527 after 50 passages by multi-step resistance selection technique
Summary of the method: as §2, with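 “MIC. […]” for “MIC.”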

[23] = test system: Streptococcus pneumoniae; experiment: Antimicrobial activity against drug-resistant Streptococcus pneumoniae isolate 3413 after 30 passages with Telithromycin measured after 10 antibiotic-free subculture by multi-step resistance selection technique; summary of the method: as §1
[24] = test system: Streptococcus pneumoniae; experiment: Antimicrobial activity against drug-resistant Streptococcus pneumoniae isolate 24 by NCCLS M7-A7 method
[25] = test system: Streptococcus pneumoniae; experiment: Antimicrobial activity against drug-resistant Streptococcus pneumoniae isolate 3676 after 14 passages with Telithromycin measured after 10 antibiotic-free subculture by multi-step resistance selection technique
[26] = test system: Streptococcus pneumoniae; experiment: Antimicrobial activity against drug-resistant Streptococcus pneumoniae isolate 3243 after 50 passages by multi-step resistance selection technique
Summary of the method: as §2, with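 “MIC. […]” for “MIC.”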

[27] = test system: Streptococcus pneumoniae; experiment: Antimicrobial activity against drug-resistant Streptococcus pneumoniae isolate 3009 by NCCLS M7-A7 method
[28] = test system: Streptococcus pneumoniae; experiment: Antimicrobial activity against drug-resistant Streptococcus pneumoniae isolate 3274 after 48 passages with Telithromycin measured after 10 antibiotic-free subculture by multi-step resistance selection technique; summary of the method: as §1
[29] = test system: Streptococcus pneumoniae; experiment: Antimicrobial activity against drug-resistant Streptococcus pneumoniae isolate 1076 after 14 passages with Telithromycin measured after 10 antibiotic-free subculture by multi-step resistance selection technique; summary of the method: as §1
[30] = test system: Streptococcus pneumoniae; experiment: Antimicrobial activity against drug-resistant Streptococcus pneumoniae isolate 3413 by NCCLS M7-A7 method
[31] = test system: Streptococcus pneumoniae; experiment: Antimicrobial activity against drug-resistant Streptococcus pneumoniae isolate 1076 after 35 passages with moxifloxacin measured after 10 antibiotic-free subculture by multi-step resistance selection technique; summary of the method: as §1
[32] = test system: Streptococcus pneumoniae; experiment: Antimicrobial activity against drug-resistant Streptococcus pneumoniae isolate 3274 by NCCLS M7-A7 method
[33] = test system: Streptococcus pneumoniae; experiment: Antimicrobial activity against drug-resistant Streptococcus pneumoniae isolate 3665 after 14 passages with Telithromycin measured after 10 antibiotic-free subculture by multi-step resistance selection technique
[34] = test system: Streptococcus pneumoniae; experiment: Antimicrobial activity against drug-resistant Streptococcus pneumoniae isolate 24 after 14 passages with Telithromycin measured after 10 antibiotic-free subculture by multi-step resistance selection technique; summary of the method: as §1
[35] = test system: Streptococcus pneumoniae; experiment: Antimicrobial activity against drug-resistant Streptococcus pneumoniae isolate 1077 after 50 passages by multi-step resistance selection technique; summary of the method: as §2
[36] = test system: Streptococcus pneumoniae; experiment: Antimicrobial activity against drug-resistant Streptococcus pneumoniae isolate 1077 after 15 passages with Telithromycin measured after 10 antibiotic-free subculture by multi-step resistance selection technique; summary of the method: as §1
[37] = test system: Streptococcus pneumoniae; experiment: Antimicrobial activity against drug-resistant Streptococcus pneumoniae isolate 3009 after 19 passages with moxifloxacin measured after 10 antibiotic-free subculture by multi-step resistance selection technique; summary of the method: as §1
[38] = test system: Streptococcus pneumoniae; experiment: Antimicrobial activity against drug-resistant Streptococcus pneumoniae isolate 3665 after 50 passages by multi-step resistance selection technique; summary of the method: as §3
[39] = test system: Streptococcus pneumoniae; experiment: Antimicrobial activity against drug-resistant Streptococcus pneumoniae isolate 3274 after 50 passages by multi-step resistance selection technique; summary of the method: as §2

## C[C@@H](O)[C@H]1C(=O)N2C(C(=O)O)=C(SCCNC=N)C[C@H]12 [IMIPENEM ANHYDROUS]
[1]
  MIC: 0.016 µg/mL (≈ 0.0534 µM)
[2]
  MIC: 0.03 µg/mL (≈ 0.1 µM)
[3]
  MIC: 0.004 µg/mL (≈ 0.0134 µM)
[4]
  MIC: 0.03 µg/mL (≈ 0.1 µM)
[5]
  MIC: 0.002 µg/mL (≈ 0.00668 µM)
[6]
  MIC: 0.25 µg/mL (≈ 0.835 µM)
[7]
  MIC: 0.002 µg/mL (≈ 0.00668 µM)
[8]
  MIC: 0.06 µg/mL (≈ 0.2 µM)
[9]
  MIC: 0.008 µg/mL (≈ 0.0267 µM)
[10]
  MIC: 0.002 µg/mL (≈ 0.00668 µM)
[11]
  MIC: 0.002 µg/mL (≈ 0.00668 µM)
[12]
  MIC: 0.016 µg/mL (≈ 0.0534 µM)
[13]
  MIC: 0.5 µg/mL (≈ 1.67 µM)
[14]
  MIC: 0.016 µg/mL (≈ 0.0534 µM)
[15]
  MIC: 0.03 µg/mL (≈ 0.1 µM)
[16]
  MIC: 0.008 µg/mL (≈ 0.0267 µM)
[17]
  MIC: 0.25 µg/mL (≈ 0.835 µM)
[18]
  MIC: 0.004 µg/mL (≈ 0.0134 µM)
[19]
  MIC: 0.008 µg/mL (≈ 0.0267 µM)
[20]
  MIC: 0.5 µg/mL (≈ 1.67 µM)
[21]
  MIC: 0.008 µg/mL (≈ 0.0267 µM)
[22]
  MIC: 0.25 µg/mL (≈ 0.835 µM)
[23]
  MIC: 0.125 µg/mL (≈ 0.418 µM)
[24]
  MIC: 0.5 µg/mL (≈ 1.67 µM)
[25]
  MIC: 0.008 µg/mL (≈ 0.0267 µM)
[26]
  MIC: 0.016 µg/mL (≈ 0.0534 µM)
[27]
  MIC: 0.008 µg/mL (≈ 0.0267 µM)
[28]
  MIC: 0.016 µg/mL (≈ 0.0534 µM)
[29]
  MIC: 0.004 µg/mL (≈ 0.0134 µM)
[30]
  MIC: 0.125 µg/mL (≈ 0.418 µM)
[31]
  MIC: 0.008 µg/mL (≈ 0.0267 µM)
[32]
  MIC: 0.016 µg/mL (≈ 0.0534 µM)
[33]
  MIC: 0.008 µg/mL (≈ 0.0267 µM)
[34]
  MIC: 0.25 µg/mL (≈ 0.835 µM)
[35]
  MIC: 0.008 µg/mL (≈ 0.0267 µM)
[36]
  MIC: 0.008 µg/mL (≈ 0.0267 µM)
[37]
  MIC: 0.008 µg/mL (≈ 0.0267 µM)
[38]
  MIC: 0.016 µg/mL (≈ 0.0534 µM)
[39]
  MIC: 0.03 µg/mL (≈ 0.1 µM)
